# Yeast life ext = extends the lifespan of yeast | inhibition of the nicotinamide effect, % at 10 µM | S. cerevisiae growth with nicotinamide, OD615; deaD strain in restrictive glucose medium | AID 775 | 130,000 compounds, 0.68% hits;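 active means inhibition above a set limit, placed 3 SD over the median of all compounds, cut at about 26% in these data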;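 further: 0% = nicotinamide-treated wells and 100% = cells grown without nicotinamide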
#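 assay system = DeaD-strain S. cerevisiae | buffer or medium = restrictive glucose medium | reagent = 1.5 mM nicotinamide | compound = 10 µM single point, 0.25% DMSO | incubation = 48 h compound exposure at 30 °C, humidified | signal = OD615 measurement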
# Measles CPE = protection of cells from measles virus; protection (pct of control), % at 4 µM; Measles virus-infected cells, CPE protection, absorbance; 140,000 compounds, 1.5% hits; in the data active means protection mostly above about 24%, no sharp cut-off; inactive means mostly below about 26%
# Insulin prom inh = TRM-6 insulin promoter activity inhibition; TRM-6 cells, insulin promoter-eGFP reporter, imaging; reporter expression induced with tamoxifen; inhibition, % at 2 µM; 130,000 compounds, 0.9% hits;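 active means inhibition above the mean plus 3 SD, with well images judged a real hit on visual review, cut at about 60% in these data, passing the limit was not always enough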
# Yeast growth inh = yeast BB579 growth reduction in restrictive medium; S. cerevisiae BB579 growth, OD615, 48 h; inhibition, % at 10 µM; 140,000 compounds, 0.51% hits; AID 804;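 active means inhibition above a set limit, 3 SD over the mean compound inhibition, cut at about 44% in these data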
#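 Material: Saccharomyces cerevisiae DeaD strain BB579, replicative lifespan model yeast; buffer or medium: CSMM-D restrictive synthetic medium containing dextrose (glucose); compound: 10 µM single dose, DMSO 0.25%; timing: 48 h compound exposure at 30 °C after 4 h preincubation; signal: turbidity as optical density at 615 nm; benchmarks: positive control amphotericin B 10 µg/mL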
# RAM network inh = yeast RAM network inhibition | 190,000 compounds, 1.8% hits | S. cerevisiae dse1pr::URA3 reporter, 5-FOA growth OD615, 2 d; analog-sensitive cbk1-as2 kinase mutant strain | AID 868 | inhibition, % at 50 µM;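 active means inhibition above a set limit, 3 SD over mean compound inhibition, cut at about 8.4% in these data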;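 further: 0% = DMSO-only wells with no growth and 100% = 10 µM 1-NA-PP1 full growth; inhibition rescues growth on 5-FOA so higher OD means more RAM inhibition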
# Mdm2 ligase inh = blocks human Mdm2 ubiquitin ligase activity; Q00987; cell-based MDM2 ubiquitination luciferase reporter, 2 h; 0 = plate control, 100 = twice control, blank-subtracted; signal enhancement, % at 5 µM; 210,000 compounds, 0.11% hits;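 active means signal enhancement of 30% or more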;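 further: luminescence tracks abundance of the self-degrading MDM2-luciferase fusion protein; higher signal means inhibition of MDM2 E3 ligase activity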
# Target sequence (Q00987 whole entry, looked up, the tested form may be a part): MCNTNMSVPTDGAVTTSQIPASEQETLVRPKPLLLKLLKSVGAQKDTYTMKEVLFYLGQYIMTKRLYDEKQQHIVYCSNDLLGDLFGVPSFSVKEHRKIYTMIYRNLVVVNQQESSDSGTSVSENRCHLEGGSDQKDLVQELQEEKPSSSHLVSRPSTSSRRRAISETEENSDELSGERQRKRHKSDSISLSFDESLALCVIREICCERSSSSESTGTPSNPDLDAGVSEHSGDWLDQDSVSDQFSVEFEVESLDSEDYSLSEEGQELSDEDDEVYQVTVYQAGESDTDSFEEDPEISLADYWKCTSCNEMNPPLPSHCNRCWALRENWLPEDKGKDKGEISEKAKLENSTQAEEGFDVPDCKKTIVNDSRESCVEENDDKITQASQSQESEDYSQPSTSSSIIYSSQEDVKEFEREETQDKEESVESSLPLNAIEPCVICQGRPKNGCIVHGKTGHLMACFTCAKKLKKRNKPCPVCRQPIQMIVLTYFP
#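 Timing – 2 h compound exposure at 37 °C · Assay system – mammalian cells stably expressing self-ubiquitinating, self-degrading MDM2 E3–luciferase fusion · Amount – 2000 cells seeded into each well · Measure – % luminescence enhancement versus blank-corrected plate control mean · Measured by – SteadyLite luminescence, 15 min reagent step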
# * = called active by the depositor; · = not tested or not shown. In the library only some 4% were active in any assay of this set; here they are far more common.
SMILES,Yeast life ext,Measles CPE,Insulin prom inh,Yeast growth inh,RAM network inh,Mdm2 ligase inh
COc1ccc(C(=O)NC(=S)NNC(=O)c2cnccn2)cc1,1.6,1.8,33.3,81.3*,5.9,·
CC(C)OC(=O)c1cn(-c2ccccc2)nc1-c1ccc2c(c1)OCCO2,-2.5,8.9,55.6,0.6,11.1*,-21.0
COc1ccc(CN(CC(=O)NC2CCCC2)C(=O)c2ccc(-c3ccccc3)[nH]2)cc1,·,·,-50.0,·,8.8*,-2.6
CCn1nc(C)c(NC(=O)CSc2nnc(-c3ccco3)n2C)c1C,-4.9,9.4,81.2*,0.0,0.2,7.2
CCC(C)c1ccc(NC(=O)COC(=O)c2nc3nccc(C)n3n2)cc1 (stereo not given),·,·,52.6,·,2.2,-2.7
O=C(CNC(=S)N(Cc1ccccc1)Cc1cccnc1)NC1CC1,8.4,13.4,·,-21.2,1.5,1.8
CC(=O)NC1C(=O)N=C(SCC(=O)NC2CCCCC2)NC1=O (stereo not given),-2.6,4.2,33.3,48.5*,2.4,1.4
COc1ccc(-n2c3c(c(=O)[nH]c2=O)C(NC(=O)c2ccncc2)(C(F)(F)F)C(=O)N3)cc1 (stereo not given),·,·,10.0,·,-0.4,0.1
CCOC(=O)c1c(-c2cccc([N+](=O)[O-])c2)csc1NC(=O)C1CCCCC1,·,18.6,·,-30.6,8.6*,-7.1
Cc1ccc(-c2ccc(S(=O)(=O)NCc3ccco3)cc2)cc1,·,·,·,·,-0.6,-19.9
Cc1ccc(-n2c(=O)[nH]c3c(C(N)=O)nc(CC(C)C)nc32)cc1,-9.8,17.9,92.9*,-70.6,3.1,-12.2
CCCNC(=O)NC(=O)CSc1nc2cc(C(=O)OC)ccc2c(=O)n1-c1ccccc1,-7.5,26.0*,22.0,-26.6,5.0,-12.7
O=C(NCCc1ccccc1)C1CCN(C2CCN(Cc3ccc(CO)o3)CC2)CC1,·,·,66.7,·,0.2,37.8*
Fc1ccc2nc3[nH]c4ccccc4c3nc2c1,-29.4,2.9,90.9*,63.2*,8.9*,-20.5
Cc1cccc(NC(=O)CCc2ccc(S(=O)(=O)NC3CCCCC3)cc2)c1,-4.2,10.5,-26.7,-18.0,0.1,-11.5
COc1ccc(Cc2nc(C(=O)Nc3ccccc3)cs2)cc1,-20.4,66.5*,-21.4,-0.3,0.9,-12.0
CCCc1oc(C(=O)O)cc1CN1CCCC1,-7.2,2.2,·,-37.6,0.7,-25.7
COc1ccc(OC)c(-c2csc(N(C)C(=O)Cc3ccccc3)n2)c1,·,·,-5.9,·,9.8*,-11.1
CCc1nnc(NC(=O)CSc2nnc(-c3ccoc3C)n2-c2ccccc2)s1,-1.9,8.9,81.4*,-17.0,2.7,-10.5
Cc1ccc(-c2[nH]ncc2/C=C(\C#N)C(=O)NC2CCCCC2)cc1,-9.2,70.1*,·,-9.3,1.5,-12.8
CCOc1cc(C)c(C(C)C)cc1S(=O)(=O)n1ccc(C)n1,4.7,6.1,81.8*,-9.6,0.5,-13.5
CN1C(=O)C(c2nnc(Nc3cccc4ccccc34)s2)C2CC1(C)Oc1ccccc12 (stereo not given),-4.4,13.1,13.7,-48.4,9.0*,-5.6
O=c1c2ccccc2nc(SCc2cc(F)ccc2F)n1C1CCCC1,5.1,30.7*,-15.4,6.4,3.6,-1.8
C=CCn1c(SCc2cc(=O)n3ccsc3n2)nc2cc(Cl)ccc2c1=O,·,·,-50.0,·,3.4,-18.3
C/C(=N\Nc1ccc(Cl)c(Cl)c1)c1ccc(-n2ccnc2)cc1,-10.4,6.9,5.4,94.8*,-1.1,-6.2
SMILES,Yeast life ext,Measles CPE,Insulin prom inh,Yeast growth inh,RAM network inh,Mdm2 ligase inh
O=C(Nc1ccc(-c2cn3ccsc3n2)cc1)c1ccc(F)c(S(=O)(=O)N2CCOCC2)c1,-12.9,7.3,·,-49.2,5.0,-5.2
COc1ccc(N/N=C(C)/C(=N/O)C(=O)Nc2ccccc2)cc1,·,·,-9.1,·,-0.6,-1.9
O=C(O)C1CCCN1S(=O)(=O)c1ccc(Cl)c(Cl)c1 (stereo not given),-4.2,14.9,·,-10.0,1.1,3.8
CCCc1oc(C(=O)O)cc1CN1CCOCC1,-3.0,33.8*,34.5,-45.5,1.4,-7.9
Cc1cccc(Sc2ccc([N+](=O)[O-])cc2[N+](=O)[O-])n1,1.3,38.7*,-49.2,-18.9,1.2,-5.7
Cc1cccc2c(=O)cc(C)n(Cc3ccccc3)c12,-5.8,35.9*,-18.5,-56.2,1.7,-10.6
COc1cccc(CNS(=O)(=O)c2ccc(S(=O)(=O)N3CCCC3)cc2)c1,·,·,13.3,·,2.9,10.7
N#CCSCC(=O)Nc1ccccc1,-1.2,8.9,-287.5,-11.7,2.0,25.9
COc1ccccc1NC(=O)CCSc1nnc(-c2ccncc2)o1,·,·,·,·,1.0,-11.9
CCOC(=O)c1c(N)sc(C(O)(C(F)(F)F)C(F)(F)F)c1-c1ccc(F)cc1,-11.8,8.9,-22.2,48.2*,-1.8,-10.3
O=C1Nc2ccccc2/C1=N\c1sc2c(c1C(=O)Nc1ccccc1)CCCC2,·,28.3,-118.8,-20.8,1.2,-12.3
COc1cccc(/C=N/NC(=O)c2ccoc2C)c1,·,·,·,·,·,-19.1
Cc1cccc(C=Nc2ccc3c(c2)oc2ccccc23)c1O,-1.6,12.3,·,-7.0,1.1,-19.2
COCC(=O)Nc1cc(OC)ccc1OC,-4.8,11.1,60.0,-17.4,0.8,-14.3
Nc1cccnc1Sc1cc(Cl)cc(Cl)c1,-8.4,6.8,90.0*,-26.3,0.6,-17.9
O=C(COC(=O)c1ccc[n+]([O-])c1)Nc1c(Br)cc([N+](=O)[O-])cc1Br,·,·,·,·,1.5,2.0
CCOc1ccc(C2=Nc3ccccc3C(c3ccc(N4CCOCC4)cc3)=NN2)cc1,-24.0,7.5,9.1,-13.9,0.4,-14.0
CCCN(C(=S)Nc1ccccc1)C1CCS(=O)(=O)C1 (stereo not given),-1.6,11.8,23.3,-2.4,-0.5,-11.4
C=C(C)COc1ccc(-c2n[nH]c(C)c2-c2ccc(OC)c(OC)c2)c(O)c1,·,·,·,·,·,-13.2
O=C(CCN1Cc2ccccc2C1)c1ccc2c(c1)OCCO2,36.9,17.2,-22.9,-57.2,-1.4,-13.8
COc1ccc(/C=C(\C#N)C(=O)NCC2CCCO2)cc1OC (stereo not given),1.5,4.2,·,-28.2,2.6,-4.4
O=C(/C=C/c1cc([N+](=O)[O-])ccc1OC(F)F)NCc1ccc(F)cc1,-6.3,27.4,18.8,-65.3,8.7*,-2.0
COc1cc2c(cc1NC(=O)c1cccc(Br)c1)CCCC2,4.4,0.9,16.7,-44.1,9.3*,-10.9
CCc1ccc2[nH]c3nc(C)cc(C)c3c(=O)c2c1,-2.0,3.0,81.5*,-7.1,3.2,-11.3
CCOC(=O)c1nn(-c2ccc(OCC)cc2)c2nc(-c3ccco3)c(C#N)c(=O)n12,-3.7,6.1,43.8,-28.0,2.7,3.5
Cc1cc(F)ccc1NCc1ccc([N+](=O)[O-])cc1,·,·,-53.5,·,-1.0,-7.8
CCc1[nH]nc2c1C(c1ccc(Br)s1)C(C#N)=C(N)O2 (stereo not given),57.5*,20.7,-34.3,-26.4,0.3,-10.8

# From PubChem BioAssay
